Screening data deposited in PubChem by The Scripps Research Institute Molecular Screening Center.
LEDGF integ inh = blocks HIV-1 LEDGF/p75-dependent DNA integration; TR-FRET IN-LEDGF/p75 DNA integration, Eu/Cy5; inhibition, % at 3.7 µM; 370,000 compounds, 0.64% hits;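 active means inhibition above the screen-wide mean plus 3 SD, cut at about 13% in these data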;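 further: signal is the Cy5 over europium emission ratio at 671 and 618 nm; 0% = plate median of compound wells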
UHRF1 binding = blocks human UHRF1 binding to methylated DNA. Q96T88. AID 687016. UHRF1 binding to methylated oligo, TR-FRET. inhibition, % at 4.4 µM. 370,000 compounds, 0.75% hits; in the data active means inhibition above about 21%;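 further: UHRF1 SRA domain binding a hemimethylated CpG hairpin DNA probe; 0% = median of test compound wells and 100% = reference inhibitor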
Target sequence (Q96T88 whole entry, looked up, the tested form may be a part): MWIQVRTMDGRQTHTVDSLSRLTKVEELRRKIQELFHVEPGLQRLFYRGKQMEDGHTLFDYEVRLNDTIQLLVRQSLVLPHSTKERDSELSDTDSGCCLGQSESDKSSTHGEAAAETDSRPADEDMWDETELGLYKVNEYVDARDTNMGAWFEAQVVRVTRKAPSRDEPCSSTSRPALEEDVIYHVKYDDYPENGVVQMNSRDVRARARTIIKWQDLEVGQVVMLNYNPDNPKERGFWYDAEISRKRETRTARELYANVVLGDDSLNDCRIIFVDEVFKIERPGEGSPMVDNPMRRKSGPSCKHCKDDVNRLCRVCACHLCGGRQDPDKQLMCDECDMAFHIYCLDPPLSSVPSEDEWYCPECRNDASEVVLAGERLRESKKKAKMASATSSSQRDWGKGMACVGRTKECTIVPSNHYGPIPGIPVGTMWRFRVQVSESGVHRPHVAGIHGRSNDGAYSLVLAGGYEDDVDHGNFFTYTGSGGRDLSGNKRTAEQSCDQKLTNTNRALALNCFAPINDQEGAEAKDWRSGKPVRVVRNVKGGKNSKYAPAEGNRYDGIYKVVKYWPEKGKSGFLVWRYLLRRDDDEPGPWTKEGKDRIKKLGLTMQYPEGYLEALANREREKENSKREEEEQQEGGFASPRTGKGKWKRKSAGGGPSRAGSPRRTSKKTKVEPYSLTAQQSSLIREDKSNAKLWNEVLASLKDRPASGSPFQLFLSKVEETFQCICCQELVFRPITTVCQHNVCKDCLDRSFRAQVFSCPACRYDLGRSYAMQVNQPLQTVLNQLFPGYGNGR
TDP2 absorb = TDP2 (human) inhibition, absorbance primary screen; O95551; AID 720702; inhibition, % at 12.8 µM; 370,000 compounds, 0.34% hits; recombinant TDP2, T5PNP hydrolysis, p-nitrophenol absorbance 415 nm;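 active means inhibition above the mean of all tested compounds plus 3 SD, set per campaign, cut at about 25% in these data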;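 further: 0% = DMSO with enzyme and 100% = buffer with substrate but no TDP2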
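Read-out basis: percent inhibition. System: recombinant human TDP2. Buffer or medium: Mg2+-containing Tris-HCl buffer, pH 7.5. Repeats: single replicate. Timing: reaction 2 h, 37 °C. Benchmarks: high control without enzyme, low control DMSO plus TDP2. Probe or stimulus: 5 mM T5PNP. Doses: 12.8 µM only. Measured by: epi absorbance of p-nitrophenol freed from T5PNP by hydrolysis.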
MBD2 DNA inh = blocks human MBD2 binding to methylated DNA | Q9UBB5 | TR-FRET, MBD2 binding to methylated oligonucleotide | inhibition, % at 4.4 µM | 370,000 compounds, 0.31% hits | AID 686964; in the data active means inhibition above about 13%
IN multimer act = activates HIV-1 integrase multimerization in LEDGF counter-screen. activation, % at 7.7 µM. shares compounds with LEDGF integ inh. 2,000 compounds, 17% hits. TR-FRET HIV-1 integrase multimerization, biochemical; in the data active means activation above about 8.9%
TR-FRET interf = counter-screen for LEDGF/p75 integration inhibitors: TR-FRET optical interference. shares compounds with LEDGF integ inh. TR-FRET optical interference counterscreen, HIV-1 IN multimerization. inhibition, % at 7.7 µM. 2,000 tested, under 10 active. AID 1053135;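 active means inhibition above the mean over all tested compounds plus 3 SD, which no compound reached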;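 further: 0% = integrase with antibodies and DMSO and 100% = antibodies without integrase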
LEDGF integ conf = LEDGF/p75-dependent HIV-1 integration inhibition, confirmation. 2,000 compounds, 36% hits. TR-FRET LEDGF/p75-dependent HIV-1 integration, biochemical. inhibition, % at 3.7 µM. shares compounds with LEDGF integ inh; in the data active means inhibition above about 14%
Active calls of the source: *. Shown are actives, neighbours in structure and some others; about 1.6% of the full set was active somewhere.

How did O=[n+]1cc(-c2ccc(Cl)cc2)n([O-])c2c1CCC2 do in these assays?
LEDGF integ inh: -2.1; UHRF1 binding: -1.5; TDP2 absorb: 16.5; MBD2 DNA inh: -6.2

How did CO/N=C(\C(=O)N[C@@H]1C(=O)N2C(C(=O)O)=C(COC(N)=O)CS[C@H]12)c1ccco1 do in these assays?
LEDGF integ inh: 14.4*; UHRF1 binding: 25.4*; TDP2 absorb: -12.2; MBD2 DNA inh: 1.7; IN multimer act: 1.2; TR-FRET interf: -5.8; LEDGF integ conf: 15.7*

Results for C[C@@H]1CN(C(=O)OC(C)(C)C)CCN1c1ccc(N2CCS(=O)(=O)CC2)c(C#N)c1 ?
LEDGF integ inh: 0.9; UHRF1 binding: 0.9; TDP2 absorb: 3.1; MBD2 DNA inh: 2.2

How did Cc1ccccc1Cn1cc(CN2[C@H](C)COc3cc(Br)ccc3S2(=O)=O)nn1 do in these assays?
LEDGF integ inh: -1.8; UHRF1 binding: -2.1; TDP2 absorb: -5.7; MBD2 DNA inh: -2.9

What do the screens show for `CC1CCN(C(=O)c2[nH]cnc2C(=O)NC2CCN(C(=O)OC(C)(C)C)CC2)CC1`?
LEDGF integ inh: 16.8*; UHRF1 binding: 1.7; TDP2 absorb: 2.1; MBD2 DNA inh: 3.7; IN multimer act: -0.9; TR-FRET interf: 4.8; LEDGF integ conf: -0.6

How did CC1Cc2ccccc2N1C(=O)CSCC(=O)O (stereo not drawn) do in these assays?
LEDGF integ inh: 15.9*; UHRF1 binding: -0.4; TDP2 absorb: -2.0; MBD2 DNA inh: -0.3; IN multimer act: 0.7; TR-FRET interf: -3.6; LEDGF integ conf: -3.5

How did COC(=O)CCCC1=CC2=C(c3ccccc3)C(=O)C(C)(OC(=O)C3CCCC3)C(=O)C2=CN1CC1CC1 (stereo not drawn) do in these assays?
LEDGF integ inh: 3.0; UHRF1 binding: 1.9; TDP2 absorb: 22.6; MBD2 DNA inh: 1.2

Results for CSc1nnc(-c2ccco2)c(-c2ccco2)n1 ?
LEDGF integ inh: 27.3*; UHRF1 binding: 18.0; TDP2 absorb: 22.6; MBD2 DNA inh: 0.2; IN multimer act: 5.1; TR-FRET interf: -25.6; LEDGF integ conf: 45.3*

What do the screens show for `COc1ccc(/C=N/n2c(N)nc3ccccc32)cc1OC`?
LEDGF integ inh: 23.7*; UHRF1 binding: 9.1; TDP2 absorb: -3.6; MBD2 DNA inh: 6.6; IN multimer act: -0.3; TR-FRET interf: 1.4; LEDGF integ conf: -6.7

Results for NNc1ccc([N+](=O)[O-])c2[nH][nH]c(=O)c12 ?
LEDGF integ inh: 18.9*; UHRF1 binding: 39.7*; TDP2 absorb: 4.8; MBD2 DNA inh: 5.0; IN multimer act: 34.9*; TR-FRET interf: -175.5; LEDGF integ conf: 44.0*

How did CCc1nc2c(OCC3COc4ccccc4O3)cccn2c1N(C)C(=O)c1cccc(OC)c1 (stereo not drawn) do in these assays?
LEDGF integ inh: 19.5*; UHRF1 binding: -0.8; TDP2 absorb: -4.9; MBD2 DNA inh: 2.8; IN multimer act: 1.2; TR-FRET interf: -6.0; LEDGF integ conf: 0.1

What do the screens show for `C[C@@H]1O[C@@H](O[C@H]2[C@H](O)[C@@H](O)[C@H](Oc3c(-c4ccc(O)c(O)c4)oc4cc(O)cc(O)c4c3=O)O[C@@H]2CO)[C@H](O)[C@H](O)[C@H]1O`?
LEDGF integ inh: 6.9; UHRF1 binding: 7.6; TDP2 absorb: -3.1; MBD2 DNA inh: 2.1

How did Nc1c(C(=O)N/N=C/c2cccnc2)oc2nc(-c3ccco3)cc(-c3ccco3)c12 do in these assays?
LEDGF integ inh: 52.7*; UHRF1 binding: 17.4; TDP2 absorb: 3.5; MBD2 DNA inh: 3.7; IN multimer act: 39.5*; TR-FRET interf: -199.0; LEDGF integ conf: 91.2*

Results for CC(C)CN1C(=O)[C@]2(CC(=O)N(C)C2c2ccccc2)c2cc(-n3cc(CCCC#N)nn3)ccc21 (stereo partly drawn) ?
LEDGF integ inh: 2.6; UHRF1 binding: -0.3; TDP2 absorb: -5.0; MBD2 DNA inh: 3.3

What do the screens show for `Cc1c(C(=O)NCCN2CCOCC2)oc2ccc(Br)cc12`?
LEDGF integ inh: 18.3*; UHRF1 binding: -0.9; TDP2 absorb: 2.5; MBD2 DNA inh: 0.7; IN multimer act: -0.1; TR-FRET interf: 0.4; LEDGF integ conf: 9.4

Results for COc1ccc(-c2csc(NC(=O)c3ccccc3F)c2C(=O)O)cc1 ?
LEDGF integ inh: 15.2*; UHRF1 binding: -0.6; TDP2 absorb: -4.5; MBD2 DNA inh: 5.8; IN multimer act: 3.2; TR-FRET interf: -11.4; LEDGF integ conf: 9.9

How did O=C(N=C1SC2CS(=O)(=O)CC2N1c1c(Cl)cccc1Cl)C1CC1 (stereo not drawn) do in these assays?
LEDGF integ inh: -2.8; UHRF1 binding: 0.5; TDP2 absorb: 0.5; MBD2 DNA inh: -2.7

How did COc1cc(/C=N/NC(=O)c2cc(C3CC3)[nH]n2)ccc1O do in these assays?
LEDGF integ inh: -2.3; UHRF1 binding: 3.1; TDP2 absorb: -9.9; MBD2 DNA inh: -2.2

What do the screens show for `CCCCC(=O)Nc1cc(C)c(NC(=O)c2ccco2)cn1`?
LEDGF integ inh: 26.7*; UHRF1 binding: -0.3; TDP2 absorb: -7.0; MBD2 DNA inh: 4.4; IN multimer act: 0.6; TR-FRET interf: -2.8; LEDGF integ conf: 0.3

What do the screens show for `CCC1CCc2sc(C(=O)NCC(c3ccc(OC)cc3)N3CCOCC3)cc2C1` (stereo not drawn)?
LEDGF integ inh: 61.6*; UHRF1 binding: 14.9; TDP2 absorb: -2.4; MBD2 DNA inh: -0.1; IN multimer act: -0.4; TR-FRET interf: 1.9; LEDGF integ conf: 0.4

Results for O=C(Cn1cnc2c(OCc3ccccc3)ncnc21)NCc1ccc2[nH]ccc2c1 ?
LEDGF integ inh: -2.1; UHRF1 binding: -0.8; TDP2 absorb: -3.7; MBD2 DNA inh: -1.9

What do the screens show for `CC(C)C[C@H](NC(=O)c1nccs1)C(=O)N1CCC[C@H]1C(=O)NCc1ccccc1`?
LEDGF integ inh: 1.8; UHRF1 binding: -2.2; TDP2 absorb: 7.5; MBD2 DNA inh: -0.3

Results for O=C(CCc1c[nH]c2ccccc12)Nc1ccc(Nc2ccccc2)cc1 ?
LEDGF integ inh: -4.5; UHRF1 binding: 1.6; TDP2 absorb: -0.3; MBD2 DNA inh: 0.0

Results for COc1ccc(CNc2ccc3cn[nH]c3c2)c(OC)c1OC ?
LEDGF integ inh: 4.6; UHRF1 binding: -11.8; TDP2 absorb: 19.1; MBD2 DNA inh: -10.9

How did O=C(c1cccc(Br)c1)N1CCCc2ccccc21 do in these assays?
LEDGF integ inh: -2.9; UHRF1 binding: -0.1; TDP2 absorb: 3.9; MBD2 DNA inh: -3.6

How did Cc1cccc(C)c1NC(=O)C1(NC(=O)C2CCC(=O)N2)CCCCC1 (stereo not drawn) do in these assays?
LEDGF integ inh: -2.5; UHRF1 binding: 8.8; TDP2 absorb: 5.7; MBD2 DNA inh: 1.7

What do the screens show for `CCCCc1cc(=O)oc2cc(C)c(CN3CCCC3)c(O)c12`?
LEDGF integ inh: 16.8*; UHRF1 binding: 6.5; TDP2 absorb: -11.8; MBD2 DNA inh: 2.8; IN multimer act: -0.5; TR-FRET interf: 2.5; LEDGF integ conf: 15.8*
